Experimental data from ChEMBL document CHEMBL4028873, “The Discovery of a Dual TTK Protein Kinase/CDC2-Like Kinase (CLK2) Inhibitor for the Treatment of Triple Negative Breast Cancer Initiated from a Phenotypic Screen” (J Med Chem, 2017).
Activity calls are given as the source filed them. The rule behind the calls is not given here.

Tests used:
[1] = biological target: Dual specificity protein kinase CLK2 (Homo sapiens) (UniProt P49760); details: 3 uM
[2] = biological target: Voltage-gated inwardly rectifying potassium channel KCNH2 (Homo sapiens, UniProt Q12809); assay: Inhibition of human ERG
Chain of Voltage-gated inwardly rectifying potassium channel KCNH2 (Q12809 whole entry, canonical isoform): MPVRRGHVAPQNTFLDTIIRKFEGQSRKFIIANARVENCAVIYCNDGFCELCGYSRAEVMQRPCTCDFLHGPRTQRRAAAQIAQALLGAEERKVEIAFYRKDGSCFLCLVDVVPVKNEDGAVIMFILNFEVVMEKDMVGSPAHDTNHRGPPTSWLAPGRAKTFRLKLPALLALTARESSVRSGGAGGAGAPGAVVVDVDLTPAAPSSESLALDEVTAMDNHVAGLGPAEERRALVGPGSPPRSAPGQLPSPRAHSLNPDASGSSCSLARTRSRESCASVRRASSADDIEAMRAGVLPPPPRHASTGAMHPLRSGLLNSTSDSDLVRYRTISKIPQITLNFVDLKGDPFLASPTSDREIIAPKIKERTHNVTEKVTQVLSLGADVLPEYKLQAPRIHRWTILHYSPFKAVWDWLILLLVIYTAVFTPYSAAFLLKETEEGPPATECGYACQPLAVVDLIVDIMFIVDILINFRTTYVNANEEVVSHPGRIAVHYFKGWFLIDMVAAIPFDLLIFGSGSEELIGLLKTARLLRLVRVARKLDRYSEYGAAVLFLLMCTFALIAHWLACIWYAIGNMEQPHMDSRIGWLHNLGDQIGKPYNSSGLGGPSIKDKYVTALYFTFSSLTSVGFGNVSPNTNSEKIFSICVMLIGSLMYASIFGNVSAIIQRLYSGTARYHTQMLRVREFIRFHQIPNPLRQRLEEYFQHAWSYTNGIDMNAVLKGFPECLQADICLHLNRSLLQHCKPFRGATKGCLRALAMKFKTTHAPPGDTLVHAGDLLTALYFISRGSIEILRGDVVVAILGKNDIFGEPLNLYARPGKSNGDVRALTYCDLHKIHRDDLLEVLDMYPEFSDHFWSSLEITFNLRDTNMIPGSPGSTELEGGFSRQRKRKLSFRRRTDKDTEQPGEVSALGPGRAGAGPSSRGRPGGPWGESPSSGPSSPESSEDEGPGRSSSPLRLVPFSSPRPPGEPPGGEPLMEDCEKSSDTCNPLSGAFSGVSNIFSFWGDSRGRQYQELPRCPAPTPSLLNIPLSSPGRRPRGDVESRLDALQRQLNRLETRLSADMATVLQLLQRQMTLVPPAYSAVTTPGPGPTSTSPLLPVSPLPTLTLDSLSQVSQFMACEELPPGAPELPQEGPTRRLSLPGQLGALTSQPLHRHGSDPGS

[3] = biological target: T1, Phosphorylase b kinase gamma catalytic chain, skeletal muscle/heart isoform (Homo sapiens, UniProt Q16816); assay: Inhibition of full length human GST-tagged PHKG1 expressed in baculovirus by Z'-LYTE assay
Target sequence in this assay (Q16816 whole entry, canonical isoform): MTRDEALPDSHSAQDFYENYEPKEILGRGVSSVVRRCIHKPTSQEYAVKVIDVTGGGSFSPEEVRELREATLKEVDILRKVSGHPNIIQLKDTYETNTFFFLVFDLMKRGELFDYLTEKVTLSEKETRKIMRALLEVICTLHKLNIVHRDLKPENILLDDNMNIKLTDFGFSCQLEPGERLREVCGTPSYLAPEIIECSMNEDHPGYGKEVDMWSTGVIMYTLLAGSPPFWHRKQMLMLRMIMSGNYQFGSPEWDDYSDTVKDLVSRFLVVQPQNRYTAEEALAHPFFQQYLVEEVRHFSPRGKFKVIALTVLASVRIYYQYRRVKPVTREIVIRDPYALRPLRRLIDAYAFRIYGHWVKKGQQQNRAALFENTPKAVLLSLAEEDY

[4] = Clearance in rat at 2 mg/kg, iv; format: ADME, organism-based; details: in vivo
[5] = MRT in SCID mouse at 5 mg/kg, iv; format: ADME, organism-based; details: in vivo
[6] = biological target: T2, Phosphatidylinositol 5-phosphate 4-kinase type-2 gamma (Homo sapiens) (UniProt Q8TBX8); assay: Binding affinity to PIP4K2C in human HCT116 cell lysate at 3 uM after 1 hr by LC-MS/MS analysis
T2 sequence (whole entry): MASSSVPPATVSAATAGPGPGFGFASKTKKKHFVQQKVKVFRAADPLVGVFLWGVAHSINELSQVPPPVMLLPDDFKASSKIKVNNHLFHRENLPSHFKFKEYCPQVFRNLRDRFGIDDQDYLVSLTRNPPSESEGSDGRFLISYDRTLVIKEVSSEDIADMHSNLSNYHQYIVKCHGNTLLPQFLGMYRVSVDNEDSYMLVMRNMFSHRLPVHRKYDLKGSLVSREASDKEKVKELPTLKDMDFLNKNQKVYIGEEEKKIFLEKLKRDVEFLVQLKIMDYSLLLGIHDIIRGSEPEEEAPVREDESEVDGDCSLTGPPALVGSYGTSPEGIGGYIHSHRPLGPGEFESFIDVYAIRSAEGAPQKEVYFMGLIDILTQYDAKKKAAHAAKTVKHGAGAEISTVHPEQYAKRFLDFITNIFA
Method in brief: (§1)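 ActivX KiNative cellular kinase profiling. HCT-116 cells were grown in RPMI-1640 with 10% FBS and exposed to compound at 3 μM for 1 h, with DMSO-only controls. Cells were then washed with ice-cold PBS, scraped, pelleted and stored at −80 °C. Kinase binding was reported as percent occupancy relative to the untreated controls.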

[7] = biological target: T3, Dual specificity tyrosine-phosphorylation-regulated kinase 3 (Homo sapiens) (UniProt O43781); details: 3 uM
T3 sequence (whole entry): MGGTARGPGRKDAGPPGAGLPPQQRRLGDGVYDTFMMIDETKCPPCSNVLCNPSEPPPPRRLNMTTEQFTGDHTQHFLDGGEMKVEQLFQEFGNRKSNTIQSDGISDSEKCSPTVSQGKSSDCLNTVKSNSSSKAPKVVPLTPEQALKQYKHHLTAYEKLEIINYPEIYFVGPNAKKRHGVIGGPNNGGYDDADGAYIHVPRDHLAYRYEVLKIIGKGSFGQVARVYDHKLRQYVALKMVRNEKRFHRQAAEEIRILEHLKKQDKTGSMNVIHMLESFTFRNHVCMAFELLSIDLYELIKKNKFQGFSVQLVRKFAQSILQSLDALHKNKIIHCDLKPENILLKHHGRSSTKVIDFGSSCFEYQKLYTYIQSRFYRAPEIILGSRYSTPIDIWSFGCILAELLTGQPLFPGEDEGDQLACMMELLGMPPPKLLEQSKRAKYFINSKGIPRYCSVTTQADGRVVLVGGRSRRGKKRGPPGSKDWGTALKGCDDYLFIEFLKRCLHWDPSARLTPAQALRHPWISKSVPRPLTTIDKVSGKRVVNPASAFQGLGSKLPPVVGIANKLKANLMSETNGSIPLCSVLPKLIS

[8] = Mean residence time in rat at 2 mg/kg, iv; format: ADME, organism-based; details: in vivo
[9] = biological target: T1, Phosphorylase b kinase gamma catalytic chain, skeletal muscle/heart isoform; assay: Binding affinity to PHKG1 in human HCT116 cells at 3 uM after 1 hr by LC-MS/MS analysis relative to control; format: cell-based
Method in brief: as §1
Target sequence in this assay (Q16816 whole entry, looked up, canonical isoform): as the sequence (Q16816 whole entry, canonical isoform) above

MDA-MB-231 = assay: Antiproliferative activity against human MDA-MB-231 cells after 3 days by CellTiter-Glo assay; format: functional, cell-based
Method in brief: (§2)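 Cell lines kept in vendor-recommended growth media; 3-day compound exposure, then CellTiter-Glo luminescence read. Percent inhibition per concentration normalized to DMSO control, triplicate wells.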

[10] = biological target: T4, Dual specificity tyrosine-phosphorylation-regulated kinase 3 (Homo sapiens, UniProt O43781); assay: Inhibition of human full length recombinant GST-tagged DYRK3 expressed in baculovirus by Z'-LYTE assay
T4 sequence (O43781 whole entry): T3 sequence (whole entry)

Mus musculus [11] = assay: Toxicity in SCID mouse xenografted with human CAL51 cells assessed as loss in body weight at 10 mg/kg, iv administered every 3 days for 16 days relative to control; format: organism-based; details: in vivo
CAL-51 [12] = assay: Antiproliferative activity against human CAL51 cells xenografted in SCID mouse assessed as tumor growth inhibition at 20 mg/kg, iv administered every 3 days for 16 days relative to control; format: functional; details: CAL-51, iv, read-out: TGI
Method in brief: (§3)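 Mice bearing tumors of about 125 mm3 randomized (n = 8−10/group) and given compound intravenously at the listed doses and schedules. Tumors measured twice weekly by digital caliper on long and short axes; volume = width² × length/2.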

[13] = Volume of distribution at steady state in rat at 2 mg/kg, iv; format: ADME, organism-based; details: in vivo, read-out: Vdss
[14] = biological target: c-Jun N-terminal kinase, JNK (Homo sapiens, UniProt P45983+P53779+P45984); assay: Inhibition of JNK1/JNK2/JNK3 in human HCT116 cell lysate after 1 hr by LC-MS/MS analysis relative to control
[15] = biological target: T5, Phosphatidylinositol 5-phosphate 4-kinase type-2 gamma (Homo sapiens, UniProt Q8TBX8); assay: Inhibition of PIP4K2C in human HCT116 cell lysate after 1 hr by LC-MS/MS analysis relative to control
T5 sequence (Q8TBX8 whole entry): T2 sequence (whole entry)

ZR-75-30 = assay: Antiproliferative activity against human ZR75-30 cells after 3 days by CellTiter-Glo assay; format: cell-based; details: zr-75-30, 72 h
Method in brief: as §2

CAL-51 [16] = assay: Antiproliferative activity against human CAL51 cells assessed as reduction in cell viability incubated for 12 to 72 hrs followed by compound washout measured after 72 hrs by Cell-Titer Glo assay; format: functional, cell-based
Method in brief: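 Cal-51 seeded at 3000 cells/well, dosed next day (0.2% DMSO final), triplicate wells; exposure at 37 °C, 5% CO2 for 6, 12, 24, 48 or 72 h, then three medium washes and culture in fresh medium up to 72 h post treatment; viability read by CellTiter-Glo luminescence.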

[17] = Metabolic stability in human liver S9 fraction assessed as percent of compound remaining after 60 mins; format: ADME, tissue-based; details: read-out: Stability
MDA-MB-361 = assay: Antiproliferative activity against human MDA-MB-361 cells after 3 days by CellTiter-Glo assay; format: cell-based; details: mda-mb-361, 72 h
Method in brief: as §2

[18] = biological target: Dual specificity tyrosine-phosphorylation-regulated kinase 1A (Homo sapiens, UniProt Q13627); details: 3 uM
CAL-51 [19] = assay: Antiproliferative activity against human CAL51 cells xenografted in SCID mouse assessed as tumor growth inhibition at 10 mg/kg, iv administered every 3 days for 16 days relative to control; format: functional; details: CAL-51, iv, read-out: TGI
Method in brief: as §3

Mus musculus [20] = assay: Toxicity in SCID mouse xenografted with human CAL51 cells assessed as loss in body weight at 20 mg/kg, iv administered every 7 days for 16 days relative to control; format: organism-based; details: in vivo

Chain of Dual specificity protein kinase CLK2 (Homo sapiens) (P49760 whole entry, looked up): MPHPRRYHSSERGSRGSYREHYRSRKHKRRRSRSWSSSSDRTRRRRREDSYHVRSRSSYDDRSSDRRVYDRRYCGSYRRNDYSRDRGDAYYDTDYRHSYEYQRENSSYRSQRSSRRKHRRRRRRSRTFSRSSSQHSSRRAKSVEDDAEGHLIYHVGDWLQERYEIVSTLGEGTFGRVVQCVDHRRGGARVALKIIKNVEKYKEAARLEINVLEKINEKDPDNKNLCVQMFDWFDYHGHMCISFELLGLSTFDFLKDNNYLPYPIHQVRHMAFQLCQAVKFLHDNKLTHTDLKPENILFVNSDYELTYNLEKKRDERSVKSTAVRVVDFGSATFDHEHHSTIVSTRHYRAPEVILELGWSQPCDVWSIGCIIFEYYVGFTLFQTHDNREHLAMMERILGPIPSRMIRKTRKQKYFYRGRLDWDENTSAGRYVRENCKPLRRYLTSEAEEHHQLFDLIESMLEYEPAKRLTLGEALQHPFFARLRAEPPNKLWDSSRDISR

inhibition [1]: > 80%
IC50 [3]: 136 nM
clearance [4]: 9.3 mL/min/kg
MRT [5]: 5.2 h
Activity [6]: > 75%
inhibition [7]: > 80%
MRT [8]: 4.1 h
Activity [9]: 26%
IC50 [10]: 99 nM
Vd [13]: 2.3 L/kg
IC50 [14]: 680 nM
IC50 [15]: 1300 nM
remaining at 1 h [17]: 91%
inhibition [18]: > 80%
SMILES: CNC(=O)c1ccc(Nc2nc(OC3CCCC3)c3c(-c4ccc5nc(C)oc5c4)c[nH]c3n2)c(OC)c1
IC50 [2]: > 33000 nM
Activity (MDA-MB-231): Active
Activity (Mus musculus [11]): 5%
inhibition in vivo at 20 mg/kg (CAL-51 [12]): 71%
Activity (ZR-75-30): Non-Toxic
Activity (CAL-51 [16]): Active
Activity (MDA-MB-361): Non-Toxic
inhibition in vivo at 10 mg/kg (CAL-51 [19]): 71%
Activity (Mus musculus [20]): Non-Toxic
